# In ChEMBL document CHEMBL4402566, “2-Substituted α,β-Methylene-ADP Derivatives: Potent Competitive Ecto-5'-nucleotidase (CD73) Inhibitors with Variable Binding Modes” (J Med Chem, 2020):
# The source made the active and inactive calls. The calls are words filed in the database; no cut-off is given here.
# Columns and labels:
# [1] = target: T1, 5'-nucleotidase (Homo sapiens, UniProt P21589); assay: Inhibition of purified recombinant soluble human CD73 expressed in Sf9 cells [3H]AMP as substrate incubated for 25 mins by scintillation counting method
# Summary of the method: (§1)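 Radiometric CD73 assay in 25 mM Tris, 140 mM NaCl, 25 mM NaH2PO4, pH 7.4. Enzyme per vial: rat CD73 1.63 ng, human CD73 0.365 ng, MDA-MB-231 membranes 7.4 ng protein. […] 25 min at 37 °C, shaking. Stopped with cold LaCl3/sodium acetate pH 4.0 to precipitate substrate. Filtrate counted by scintillation. Full curves; Ki from IC50 via Cheng–Prusoff.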
# [2] = target: T2, Ectonucleotide pyrophosphatase/phosphodiesterase family member 1 (Homo sapiens) (UniProt P22413); assay: Inhibition of human recombinant NPP1 at 10 uM using p-nitrophenyl thymidine monophosphate substrate incubated for 30 mins by colorimetry
# T2 sequence (whole entry): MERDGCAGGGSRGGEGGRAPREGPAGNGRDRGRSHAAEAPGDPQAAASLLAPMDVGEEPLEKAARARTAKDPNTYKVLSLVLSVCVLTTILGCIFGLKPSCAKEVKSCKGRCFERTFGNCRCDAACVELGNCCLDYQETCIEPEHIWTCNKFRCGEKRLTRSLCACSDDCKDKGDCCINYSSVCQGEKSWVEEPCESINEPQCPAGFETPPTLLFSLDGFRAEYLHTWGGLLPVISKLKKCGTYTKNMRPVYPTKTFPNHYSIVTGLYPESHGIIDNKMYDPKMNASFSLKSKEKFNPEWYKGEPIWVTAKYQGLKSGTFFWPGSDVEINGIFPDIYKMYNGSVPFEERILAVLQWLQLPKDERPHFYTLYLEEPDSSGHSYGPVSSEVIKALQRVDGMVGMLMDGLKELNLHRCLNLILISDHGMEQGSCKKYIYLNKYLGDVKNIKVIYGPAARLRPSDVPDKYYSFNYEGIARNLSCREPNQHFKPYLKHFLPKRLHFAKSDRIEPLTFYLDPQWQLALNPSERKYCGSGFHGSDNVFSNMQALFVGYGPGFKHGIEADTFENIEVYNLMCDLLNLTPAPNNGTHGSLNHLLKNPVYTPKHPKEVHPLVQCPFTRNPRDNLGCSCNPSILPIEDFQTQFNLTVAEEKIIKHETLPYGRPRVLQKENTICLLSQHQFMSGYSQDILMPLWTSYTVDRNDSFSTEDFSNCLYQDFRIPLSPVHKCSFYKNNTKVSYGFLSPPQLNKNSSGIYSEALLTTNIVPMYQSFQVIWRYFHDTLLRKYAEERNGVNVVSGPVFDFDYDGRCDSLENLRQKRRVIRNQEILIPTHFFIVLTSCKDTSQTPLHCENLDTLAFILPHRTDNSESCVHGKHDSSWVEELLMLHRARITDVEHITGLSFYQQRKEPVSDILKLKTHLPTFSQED
# [3] = Metabolic stability in human blood plasma assessed as compound degradation at 200 uM incubated for 5 hrs at 37 degC by LC-MS analysis; format: ADME, cell-free; details: read-out: Drug degradation
# Summary of the method: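 Human plasma from healthy donors added to aqueous compound solution, 200 μM final. Incubated at 37 °C for 5 h. Supernatants analysed by LC-MS as percentage of compound remaining over time. Three separate experiments, each in duplicate.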
# [4] = Drug metabolism in rat liver microsomes at 200 uM after 2 hrs in presence of NADPH regenerative system at 37 degC by LC-MS analysis; format: ADME, Microsome; details: read-out: Drug metabolism
# [5] = Metabolic stability in rat liver microsomes assessed as intact compound level at 200 uM after 2 hrs in presence of NADPH regenerative system at 37 degC by LC-MS analysis; format: ADME, Microsome; details: read-out: Stability
# [6] = target: T1, 5'-nucleotidase; assay: Inhibition of native CD73 in human MDA-MB-231 cell membrane preparations [3H]AMP as substrate incubated for 25 mins by scintillation counting method; format: cell membranes; summary of the method: as §1
# [7] = target: T3, 5'-nucleotidase (Rattus norvegicus, UniProt P21588); assay: Inhibition of purified recombinant soluble rat CD73 expressed in Sf9 cells [3H]AMP as substrate incubated for 25 mins by scintillation counting method; summary of the method: as §1
# T3 sequence (P21588 whole entry): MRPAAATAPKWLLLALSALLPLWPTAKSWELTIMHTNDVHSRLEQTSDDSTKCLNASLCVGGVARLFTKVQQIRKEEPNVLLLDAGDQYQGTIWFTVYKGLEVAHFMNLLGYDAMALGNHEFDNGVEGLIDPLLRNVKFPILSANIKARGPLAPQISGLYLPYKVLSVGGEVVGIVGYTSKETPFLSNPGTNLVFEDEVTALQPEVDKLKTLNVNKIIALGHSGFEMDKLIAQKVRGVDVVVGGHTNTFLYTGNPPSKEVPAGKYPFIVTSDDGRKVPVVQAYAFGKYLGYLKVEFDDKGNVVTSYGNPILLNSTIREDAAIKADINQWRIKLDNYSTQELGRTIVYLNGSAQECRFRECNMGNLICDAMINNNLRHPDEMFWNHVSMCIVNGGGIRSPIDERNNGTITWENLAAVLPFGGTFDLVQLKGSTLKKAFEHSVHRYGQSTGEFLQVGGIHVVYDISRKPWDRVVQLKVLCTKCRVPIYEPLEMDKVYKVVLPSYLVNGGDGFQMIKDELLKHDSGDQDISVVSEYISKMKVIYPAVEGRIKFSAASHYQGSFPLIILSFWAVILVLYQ
# [8] = target: T4, Ectonucleotide pyrophosphatase/phosphodiesterase family member 3 (Homo sapiens) (UniProt O14638); assay: Inhibition of human recombinant NPP3 at 10 uM using p-nitrophenyl thymidine monophosphate substrate incubated for 30 mins by colorimetry
# T4 sequence (whole entry): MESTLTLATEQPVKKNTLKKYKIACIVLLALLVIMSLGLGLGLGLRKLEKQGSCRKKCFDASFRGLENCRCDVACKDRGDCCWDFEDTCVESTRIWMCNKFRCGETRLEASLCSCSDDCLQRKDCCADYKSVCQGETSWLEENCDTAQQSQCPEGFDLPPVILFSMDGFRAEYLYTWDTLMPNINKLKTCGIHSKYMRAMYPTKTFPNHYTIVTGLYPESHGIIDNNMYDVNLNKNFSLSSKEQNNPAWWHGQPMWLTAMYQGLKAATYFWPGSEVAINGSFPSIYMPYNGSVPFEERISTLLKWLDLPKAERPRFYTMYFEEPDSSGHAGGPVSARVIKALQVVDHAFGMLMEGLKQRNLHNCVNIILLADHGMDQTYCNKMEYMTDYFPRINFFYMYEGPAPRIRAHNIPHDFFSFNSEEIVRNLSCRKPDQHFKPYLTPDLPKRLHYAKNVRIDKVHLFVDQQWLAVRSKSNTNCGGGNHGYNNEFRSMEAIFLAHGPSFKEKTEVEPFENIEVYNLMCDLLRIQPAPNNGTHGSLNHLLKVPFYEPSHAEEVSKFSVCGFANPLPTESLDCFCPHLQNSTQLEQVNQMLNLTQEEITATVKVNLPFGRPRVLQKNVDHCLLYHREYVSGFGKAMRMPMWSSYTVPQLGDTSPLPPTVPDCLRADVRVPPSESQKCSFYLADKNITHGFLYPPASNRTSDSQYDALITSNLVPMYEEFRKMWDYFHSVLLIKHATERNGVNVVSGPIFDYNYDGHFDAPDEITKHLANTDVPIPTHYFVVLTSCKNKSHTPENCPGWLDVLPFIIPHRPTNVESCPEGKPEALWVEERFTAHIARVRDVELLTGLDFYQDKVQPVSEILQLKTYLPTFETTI
# [9] = target: Autotaxin (Homo sapiens) (UniProt Q13822); assay: Inhibition of human recombinant NPP2 at 10 uM using p-nitrophenyl thymidine monophosphate substrate incubated for 30 mins by colorimetry
# [10] = target: P2Y purinoceptor 1 (Homo sapiens) (UniProt P47900); assay: Activation of recombinant human P2Y1 receptor expressed in human 1321N1 cells assessed as stimulation of calcium mobilization at 10 uM by fluorescence based assay; format: functional, cell-based
# [11] = target: P2Y purinoceptor 12 (Homo sapiens) (UniProt Q9H244); assay: Activation of recombinant human P2Y12 receptor expressed in CHOK1 cells assessed as stimulation of beta-arrestin recruitment at 10 uM incubated for 90 mins by luminescence based assay
# [12] = Selectivity index, ratio of Ki for inhibition of purified recombinant soluble rat CD73 expressed in Sf9 cells to Ki for inhibition of purified recombinant soluble human CD73 expressed in Sf9 cells
# [13] = target: T3, 5'-nucleotidase; assay: Inhibition of rat CD73
# Summary of the method: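 Recombinant soluble rat CD73 expressed in Sf9 insect cells (1.63 ng per vial). Buffer was 25 mM Tris, 140 mM NaCl, 25 mM NaH2PO4, pH 7.4. […] Stopped with LaCl3/sodium acetate pH 4.0 to precipitate unreacted substrate, then filtered; adenosine in the filtrate counted by scintillation. Ki derived from IC50 by Cheng–Prusoff.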
# [14] = target: T1, 5'-nucleotidase; assay: Inhibition of human CD73
# [15] = Metabolic stability in rat liver microsomes assessed as compound degradation at 200 uM after 30 mins in presence of NADPH regenerative system at 37 degC by LC-MS analysis; format: ADME, Microsome; details: read-out: Drug degradation
# Summary of the method: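 Rat liver microsomes (2 mg) incubated with compound at 200 μM in 2 mL at 37 °C for various times. Stopped with ice-cold acetonitrile and centrifuged. Supernatant analysed by LC-MS as percentage remaining. Three separate experiments in duplicate.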
# Sequence of P2Y purinoceptor 12 (Homo sapiens) (Q9H244 whole entry): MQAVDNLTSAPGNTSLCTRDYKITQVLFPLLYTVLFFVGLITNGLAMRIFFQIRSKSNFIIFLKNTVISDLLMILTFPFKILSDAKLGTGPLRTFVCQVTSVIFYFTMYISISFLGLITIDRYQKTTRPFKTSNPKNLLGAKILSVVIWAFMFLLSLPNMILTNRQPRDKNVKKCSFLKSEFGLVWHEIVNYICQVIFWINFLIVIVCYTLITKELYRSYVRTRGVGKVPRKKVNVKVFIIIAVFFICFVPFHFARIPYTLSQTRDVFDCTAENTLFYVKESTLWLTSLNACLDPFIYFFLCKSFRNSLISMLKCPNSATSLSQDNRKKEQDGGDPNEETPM
# Sequence of P2Y purinoceptor 1 (Homo sapiens) (P47900 whole entry): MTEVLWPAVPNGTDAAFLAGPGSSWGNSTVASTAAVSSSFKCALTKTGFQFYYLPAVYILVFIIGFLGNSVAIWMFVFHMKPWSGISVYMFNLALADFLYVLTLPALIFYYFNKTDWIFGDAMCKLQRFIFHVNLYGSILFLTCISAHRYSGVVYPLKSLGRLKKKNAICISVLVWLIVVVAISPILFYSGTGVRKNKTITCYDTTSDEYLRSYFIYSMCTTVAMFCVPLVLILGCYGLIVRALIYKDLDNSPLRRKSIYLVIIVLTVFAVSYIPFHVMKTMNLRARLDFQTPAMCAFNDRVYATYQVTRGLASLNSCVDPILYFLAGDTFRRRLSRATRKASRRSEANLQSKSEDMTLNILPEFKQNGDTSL
# T1 sequence (P21589 whole entry): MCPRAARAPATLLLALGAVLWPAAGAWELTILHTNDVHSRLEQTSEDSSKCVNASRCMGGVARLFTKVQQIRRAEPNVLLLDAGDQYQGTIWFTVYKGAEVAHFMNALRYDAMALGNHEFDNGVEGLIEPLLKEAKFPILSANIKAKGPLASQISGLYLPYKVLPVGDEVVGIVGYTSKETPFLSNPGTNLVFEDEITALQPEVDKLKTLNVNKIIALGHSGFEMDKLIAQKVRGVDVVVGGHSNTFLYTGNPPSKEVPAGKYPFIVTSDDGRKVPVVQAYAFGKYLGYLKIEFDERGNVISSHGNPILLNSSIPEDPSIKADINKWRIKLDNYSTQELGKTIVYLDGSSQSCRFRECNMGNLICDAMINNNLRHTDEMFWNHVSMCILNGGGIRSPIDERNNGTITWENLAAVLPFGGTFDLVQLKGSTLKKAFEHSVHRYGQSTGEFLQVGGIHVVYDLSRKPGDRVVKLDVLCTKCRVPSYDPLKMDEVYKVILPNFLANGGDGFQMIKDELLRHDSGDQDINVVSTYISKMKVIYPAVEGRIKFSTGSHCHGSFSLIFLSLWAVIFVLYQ
Structure (SMILES),Ki [1],inhibition [2],Ki [6],Ki [7],inhibition [8],inhibition [9],Activity [10],Activity [11],further results
Nc1nc(I)nc2c1ncn2[C@@H]1O[C@H](COP(=O)(O)CP(=O)(O)O)[C@@H](O)[C@H]1O,3.59 nM,inactive,3.33 nM,15.1 nM,inactive,inactive,–,–,"metabolised at 5 h, 200 µM [3]: < 25%; metabolised at 2 h, 200 µM [4]: < 40%; remaining at 2 h, 200 µM [5]: 100%"
Nc1ncnc2c1ncn2[C@@H]1O[C@H](COP(=O)(O)OP(=O)(O)O)[C@@H](O)[C@H]1O,–,–,–,–,–,–,Active,Active,–
NNc1nc(N)c2ncn([C@@H]3O[C@H](COP(=O)(O)CP(=O)(O)O)[C@@H](O)[C@H]3O)c2n1,15.5 nM,–,15.4 nM,116 nM,–,–,–,–,Ratio Ki [12]: 7.5
C=CCSc1nc(N)c2ncn([C@@H]3O[C@H](COP(=O)(O)CP(=O)(O)O)[C@@H](O)[C@H]3O)c2n1,61.9 nM,–,65.4 nM,65.7 nM,–,–,–,–,–
Nc1nc(Cl)nc2c1ncn2[C@@H]1O[C@H](COP(=O)(O)CP(=O)(O)O)[C@@H](O)[C@H]1O,5.93 nM,inactive,4.57 nM,18.6 nM,inactive,inactive,inactive,inactive,–
Nc1nc(SCCC2CCCCC2)nc2c1ncn2[C@@H]1O[C@H](COP(=O)(O)CP(=O)(O)O)[C@@H](O)[C@H]1O,46.9 nM,inactive,49.1 nM,56.6 nM,inactive,inactive,inactive,inactive,–
CN(Cc1ccccc1)c1nc(Cl)nc2c1ncn2[C@@H]1O[C@H](COP(=O)(O)CP(=O)(O)O)[C@@H](O)[C@H]1O,–,–,–,–,–,–,–,–,Ki [13]: 0.746 nM; Ki [14]: 0.318 nM
Nc1nc(=O)[nH]c2c1ncn2[C@@H]1O[C@H](COP(=O)(O)CP(=O)(O)O)[C@@H](O)[C@H]1O,–,–,–,326 nM,–,–,–,–,–
Nc1ncnc2c1ncn2[C@@H]1O[C@H](COP(=O)(O)CP(=O)(O)O)[C@@H](O)[C@H]1O [PHOSPHOMETHYLPHOSPHONIC ACID ADENOSYL ESTER],–,–,207 nM,197 nM,–,–,Active,Active,"metabolised at 5 h, 200 µM [3]: ≤ 50%; metabolised at 0.5 h, 200 µM [15]: 100%"
Nc1nc(Cl)c2ncn([C@@H]3O[C@H](COP(=O)(O)CP(=O)(O)O)[C@@H](O)[C@H]3O)c2n1,23.6 nM,inactive,32.2 nM,268 nM,inactive,inactive,inactive,inactive,Ratio Ki [12]: 6.3
Nc1nc2c(ncn2[C@@H]2O[C@H](COP(=O)(O)CP(=O)(O)O)[C@@H](O)[C@H]2O)c(=O)[nH]1 [PHOSPHOMETHYLPHOSPHONIC ACID GUANOSYL ESTER],410 nM,–,255 nM,1110 nM,–,–,–,–,–
Nc1nc(N)c2ncn([C@@H]3O[C@H](COP(=O)(O)CP(=O)(O)O)[C@@H](O)[C@H]3O)c2n1,38.8 nM,–,35.7 nM,90.6 nM,–,–,–,–,–
Nc1nc(N2CCNCC2)nc2c1ncn2[C@@H]1O[C@H](COP(=O)(O)CP(=O)(O)O)[C@@H](O)[C@H]1O,184 nM,–,238 nM,2290 nM,–,–,–,–,Ratio Ki [12]: 12.5
